Screening data (PubChem)
S1P3 agonist – agonists of human S1P3 receptor | Q99500 | S1P3 NFAT-BLA reporter cells, agonism, FRET ratio; relative to 1 µM S1P, basal subtracted | activation, % at 4.5 µM | actives 0.1% (n = 60,000);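 active = activation above the screen-wide mean plus 3 SD, cut at about 4.5% in these data, passing the limit was not always enough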
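Material: Human S1P3 NFAT-BLA reporter CHO cells | Incubation: Overnight plating, 4 h compound 37 °C, 2 h substrate RT | Signal: FRET β-lactamase substrate fluorescence, excitation 405 nm, 460/535 nm emission ratio, background-subtracted | Compound: 4.5 µM final, single dose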
S1P1 ag-PAM – agonists and agonism potentiators of human S1P1 receptor; AID 449; P21453; S1P1 CRE-bla cells, forskolin, beta-lactamase FRET, potentiator mode; S1P1 agonist co-added at EC20, 2 nM; 100% = saturating reference agonist, 0% = basal; activation, % at 9.5 µM; actives 0.57% (n = 56,000);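 active = activation above a cutoff set at the mean activation of all tested compounds plus 3 SD, cut at about 54% in these data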;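 also: forskolin at 4 µM as EC80 and the EC20 agonist is SEW2871; 100% = SEW2871 at its EC100 plus forskolin at EC80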
M1 ag – activates the M1 muscarinic receptor | CHO-M1 cells, Fluo-4 calcium fluorescence, agonist mode; stronger effect = higher value | actives 3% (n = 64,000) | B-score at 10 µM;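 active = fluorescence rise, raw or as B-score row- and column-corrected plate score, outside the 99.7% band of its plate's samples, either direction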
M1 antagonist – M1 muscarinic receptor (rat) antagonism; P08482; CHO-M1 cells, Fluo-4 calcium, ACh EC80 antagonist mode; stronger effect = lower value; B-score at 10 µM; actives 3.4% (n = 64,000); AID 628;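 active = calcium fluorescence response, raw or row-and-column corrected B-score, differing from the plate sample mean either way at a set confidence level, mostly lower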
Target sequence (P08482 whole entry, looked up): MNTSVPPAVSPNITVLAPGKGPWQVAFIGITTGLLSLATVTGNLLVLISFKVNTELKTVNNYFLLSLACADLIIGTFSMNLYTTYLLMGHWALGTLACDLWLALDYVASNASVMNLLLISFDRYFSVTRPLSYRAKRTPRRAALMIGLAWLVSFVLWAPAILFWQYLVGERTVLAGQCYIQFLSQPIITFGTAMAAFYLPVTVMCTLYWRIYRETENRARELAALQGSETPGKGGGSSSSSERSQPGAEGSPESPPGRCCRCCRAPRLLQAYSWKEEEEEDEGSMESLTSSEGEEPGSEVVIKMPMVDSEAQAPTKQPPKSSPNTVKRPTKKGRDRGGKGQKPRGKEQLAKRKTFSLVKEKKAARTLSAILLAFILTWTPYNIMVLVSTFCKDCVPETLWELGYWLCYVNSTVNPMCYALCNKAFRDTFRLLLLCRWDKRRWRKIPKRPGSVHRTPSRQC
D1 mod – D1 dopamine receptor (human) allosteric modulation | P21728 | HEK293 D1, CRE-luciferase, dopamine EC30 potentiation; actives deviate in either direction | B-score at 10 µM | actives 5.9% (n = 58,000) | AID 641;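 active = luminescence count or its row- and column-corrected plate score outside the 99.7% band of the plate's sample wells, on either side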
D1 mod confirm – D1 receptor (human) allosteric modulation, confirmed. shares compounds with D1 mod. HEK293 D1 CRE-luciferase, dopamine EC30 potentiation; stronger effect = higher value. luminescence at 10 µM. actives 88% (n = 2,200). AID 642;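 active = luminescence in either of two replicates above the same-plate mean plus 3 SD of the low-dose dopamine control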
D1 ag no DA – secondary test of D1 modulators: activity without dopamine | shares compounds with D1 mod | HEK293 D1 CRE-luciferase, luminescence, no dopamine; stronger effect = higher value | luminescence at 10 µM | actives 0.8% (n = 1,900) | AID 646; in the data active = luminescence above about 3900
Isoprot counter – alters isoproterenol CRE-luciferase response in HEK293 cells; shares compounds with D1 mod; HEK293 D1 CRE-luciferase, isoproterenol EC30 counter-screen; stronger effect = higher value; luminescence at 10 µM; actives 63% (n = 2,200);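 active = luminescence in either replicate above plate mean of wells with a partly effective reference agonist dose plus 3 SD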;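 also: isoproterenol raises cAMP through native beta-adrenoceptor Gs so signal bypasses D1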
* hit, by the source's call; x = not tested or not shown. An excerpt weighted towards active compounds, which were near 11% of everything screened.

SMILES	S1P3 agonist	S1P1 ag-PAM	M1 ag	M1 antagonist	D1 mod	D1 mod confirm	D1 ag no DA	Isoprot counter
CCOC(=O)CCSc1nc(C)c2ccccc2n1	-0.3	-16.0	-0.0117	-1.46	1.93*	6200*	1668	2904
COC(=O)C1=C(CSCc2ccco2)NC(=O)NC1c1cc(C)ccc1C (centres undefined)	-1.0	5.5	-1.25	-0.0731	-0.506	x	x	x
COc1cccc(NC2=NCC(=O)N2Cc2cccs2)c1	x	x	0.69	0.0412	4.16*	8816*	1624	2532
O=C(Nc1cc(Cl)ccc1N1CCOCC1)c1cnccn1	x	x	0.156	0.314	3.07*	7880*	1408	2988
Nc1nc2n(n1)C(c1ccccc1)CC(c1ccc(F)cc1)N2 (centres undefined)	-0.5	1.2	0.0391	-0.589	6.03*	11012*	1632	5680
CNc1oc(-c2ccccc2)nc1C#N	-1.6	7.6	0.0567	-1.34	7.41*	11304*	1648	3240*
Cc1noc(C)c1COC(=O)c1ccccc1Oc1ccccc1	1.2	-7.7	0.958	-0.055	6.09*	8776*	1556	3864*
COC(=O)c1ccc(CN2C(=O)NC3(CCCCC3C)C2=O)o1 (centres undefined)	x	x	-0.273	0.354	x	x	x	x
CCn1c(CSc2nnc(C)n2-c2ccccc2)nc2cc(S(=O)(=O)N(C)C)ccc21	0.6	-9.9	0.673	0.504	1.8*	5780	1620	2596
CCOc1ccccc1Nc1nc(N)nc(CSc2nccc(C)n2)n1	0.3	x	-0.151	0.576	3.57*	6988*	x	2448
c1ccc(C2CC(c3ccccc3)n3ncnc3N2)cc1 (centres undefined)	-0.5	-0.8	-0.363	0.127	4.38*	6308*	1700	3180
O=C1COc2ccc(C(=O)c3ccccc3)cc2CN1	0.6	-34.3	-1.17	-0.131	4.71*	5740*	1572	3212
COc1ccc(Br)cc1CNC(=O)CCN1C(=O)COc2ccccc21	0.9	38.0	0.5	0.0642	3.63*	6192*	x	2472
CC1(C)Cc2c(C#N)c(NCCCO)nc(-c3ccccc3)c2CO1	-0.7	-25.8	-0.604	-0.621	5.8*	11280*	1708	3636*
Cc1cc(C(=O)CSc2nnc(-c3ccco3)o2)c(C)n1Cc1ccco1	-0.2	53.2	-1	-0.0107	-0.404	x	x	x
CC(C)Cn1c(NCCN(C)C)nc2c1c(=O)[nH]c(=O)n2C	-0.4	-6.5	-0.127	0.952	-0.271	x	x	x
Cc1cc(C)n(-c2nc(SCC(=O)NCC3CCCO3)c3c4c(sc3n2)CCCC4)n1 (centres undefined)	-1.6	-3.4	-0.543	-0.203	-0.0541	x	x	x
CCOC(=O)c1cnc(-n2nc(C)cc2C)nc1Nc1cccc(C(=O)O)c1	-1.3	7.8	0.172	0.0228	4.34*	9100*	1376	2968
CCN(CC)CCN1C(=O)C(=O)/C(=C(/O)c2c(C)[nH]c(C(=O)OC)c2C)C1c1ccco1 (centres undefined)	-5.8	11.4	-1.37	0.2	-0.992	x	x	x
CCOc1ccc(CCNS(=O)(=O)c2cccc3nsnc23)cc1OCC	-1.0	-15.8	0.433	0.278	18.9*	19296*	1552	4780*
c1coc(-c2nnc3sc(Cc4cccs4)nn23)c1	-2.3	17.1	-0.0193	0.0416	x	x	x	x
CN(C)S(=O)(=O)c1ccc(/C(O)=C2/C(=O)C(=O)N(CCN3CCCCC3)C2c2cccnc2)cc1 (centres undefined)	-1.5	-11.8	0.0471	-0.435	-0.0354	x	x	x
Cc1ccc(Cn2nnc3c(=O)n(CC(=O)c4ccccc4)cnc32)cc1	-1.5	-9.3	-0.356	-0.394	0.0141	x	x	x
Cc1ccc(-c2cc(-c3ccc(C)o3)nc(N)c2C#N)cc1	1.3	-125.1	-1.68	0.477	7.29*	8668*	1764	2628
Cc1cccc(Nc2nc(N)nc(CN3CCN(Cc4ccc5c(c4)OCO5)CC3)n2)c1	-1.3	5.2	x	x	-0.0165	x	x	x
SMILES	S1P3 agonist	S1P1 ag-PAM	M1 ag	M1 antagonist	D1 mod	D1 mod confirm	D1 ag no DA	Isoprot counter
COc1ccc(C(=O)N2CCN=C2SCc2cccnc2)cc1OC	-1.2	-8.2	0.145	-0.0756	4.81*	9852*	1576	4156*
C/C=C/CSc1nc2c(c(=O)[nH]c(=O)n2C)n1C(C)C	-0.2	-50.3	-0.252	-0.541	5.97*	12796*	1768	3356*
COc1cc(C(=O)Nc2ccc3c(c2)OCCO3)ccc1-n1cnnn1	0.7	1.6	-0.201	0.824	x	x	x	x
CN(C)P(=NC(=O)COc1ccc(Cl)cc1Cl)(N(C)C)N(C)C	0.4	5.9	0.619	-0.51	-0.622	x	x	x
CCCCC(=O)Nc1c(O)c2ccccc2[nH]c1=O	-4.2	-7.7	-0.312	-0.202	-0.127	x	x	x
CC1CCc2cc(F)cc3c(O)c(C(=O)Nc4cnccn4)c(=O)n1c23 (centres undefined)	-4.9	-0.6	0.834	0.451	-0.661	x	x	x
CC(C)CNC(=O)CN(C1CCCCC1)S(=O)(=O)c1ccccc1	x	x	1.12	-0.00242	0.0191	x	x	x
c1ccc(-c2nn3nnnc3c3ccccc23)cc1	0.5	-35.4	0.36	-0.0538	11.8*	13348*	1552	3684*
Cc1ccc(-n2c(SCC(=O)OC(C)C)nnc2-c2cnccn2)cc1	0.5	-2.9	0.196	0.622	4.6*	8068*	1636	2948
COCCNc1oc(-c2ccc(C)cc2)nc1C#N	-1.9	6.1	-0.29	0.281	5.06*	5796*	1872	2756
O=C1CS/C(=C/C(=O)c2ccccc2)N1	-1.9	-8.5	0.00717	-0.157	0.395	x	x	x
COc1ccc(C(=O)COC(=O)CSCc2c(C)noc2C)cc1OC	-0.2	-9.8	-1.55	-0.262	7.58*	17860*	1868	4232*
CCCCCn1c(CN2CCN(c3cccc(Cl)c3)CC2)nc2c1c(=O)n(C)c(=O)n2C	-1.2	-32.3	-1.23	-0.255	-0.749	x	x	x
CC(=O)N1CCN=C1SCc1cccc(C(F)(F)F)c1	0.0	-0.2	0.172	0.649	4.88*	10200*	1640	3480*
Clc1ccc(-c2nnc(-c3ccccc3)o2)c(Cl)c1	-0.7	-7.5	-0.352	0.229	-1.09	x	x	x
CCCNS(=O)(=O)c1ccc(OCC(=O)NCc2ccc3c(c2)OCO3)cc1	-1.1	-11.2	0.653	0.328	0.466	x	x	x
COc1ccc(NC(=O)CSc2nc3ccccc3c(=O)n2-c2ccc3c(c2)OCO3)c(OC)c1	0.8	17.0	-0.343	-0.888	3.92*	8076*	1568	3720*
CC1CCN(c2nc(-c3ccncc3)nc3ccccc23)CC1	-1.9	-71.8	-0.877	-0.684	3.89*	9916*	1776	4700*
CCOc1ccc2cc(C#N)c(SCC(=O)NC(C)CC)nc2c1 (centres undefined)	0.1	2.9	-0.885	-0.0672	-0.241	x	x	x
c1ccc2c(c1)C(=NCC1CCCO1)NC2=NCC1CCCO1 (centres undefined)	0.4	-3.1	0.322	0.607	-0.826	x	x	x
CCn1c(SCc2cccnc2)nc2c1c(=O)n(C)c(=O)n2C	-0.1	-10.0	0.021	1.15	4.97*	5832*	1320	2496
